Test: MAD study: safety and tolerability
Format: in vivo, human
In short: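 Healthy males aged 18–55 with BMI 18–30 kg/m² were followed through dosing and a 6–8-day follow-up. Checks: physical examination, clinical laboratory tests, vital signs and 12-lead ECG, with adverse events coded in MedDRA. Events of special interest: ALT ≥2×ULN, QTcF ≥500 ms, Grade ≥2 photosensitivity, symptomatic overdose. Treatment-emergent events were summarised descriptively by organ class, preferred term and dose level for all exposed participants.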

CN1C(=O)c2cccc(OC(F)F)c2[C@H]2C[C@@H]1c1nc3ccc(-c4cnc(C5(N)CCC5)nc4)cc3n12 [Balinatunfib]
Alanine aminotransferase increased TEAE, events (MAD 200 mg BID, N = 8): 0
Alanine aminotransferase increased TEAE, participants (MAD 200 mg BID, N = 8): 0 n (%)
Any event TEAE, events (MAD 200 mg BID, N = 8): 7
Any event TEAE, participants (MAD 200 mg BID, N = 8): 4 (50.0) n (%)
Constipation TEAE, events (MAD 200 mg BID, N = 8): 0
Constipation TEAE, participants (MAD 200 mg BID, N = 8): 0 n (%)
Diarrhea TEAE, events (MAD 200 mg BID, N = 8): 1
Diarrhea TEAE, participants (MAD 200 mg BID, N = 8): 1 (12.5) n (%)
Dry skin TEAE, events (MAD 200 mg BID, N = 8): 2
Dry skin TEAE, participants (MAD 200 mg BID, N = 8): 2 (25.0) n (%)
Dysgeusia TEAE, events (MAD 200 mg BID, N = 8): 1
Dysgeusia TEAE, participants (MAD 200 mg BID, N = 8): 1 (12.5) n (%)
Gastrointestinal disorders TEAE, events (MAD 200 mg BID, N = 8): 1
Gastrointestinal disorders TEAE, participants (MAD 200 mg BID, N = 8): 1 (12.5) n (%)
General disorders and administration site conditions TEAE, events (MAD 200 mg BID, N = 8): 1
General disorders and administration site conditions TEAE, participants (MAD 200 mg BID, N = 8): 1 (12.5) n (%)
Headache TEAE, events (MAD 200 mg BID, N = 8): 0
Headache TEAE, participants (MAD 200 mg BID, N = 8): 0 n (%)
Injury, poisoning, and procedural complications TEAE, events (MAD 200 mg BID, N = 8): 0
Injury, poisoning, and procedural complications TEAE, participants (MAD 200 mg BID, N = 8): 0 n (%)
Investigations TEAE, events (MAD 200 mg BID, N = 8): 0
Investigations TEAE, participants (MAD 200 mg BID, N = 8): 0 n (%)
Medical device site reaction TEAE, events (MAD 200 mg BID, N = 8): 1
Medical device site reaction TEAE, participants (MAD 200 mg BID, N = 8): 1 (12.5) n (%)
Musculoskeletal and connective tissue disorders TEAE, events (MAD 200 mg BID, N = 8): 0
Musculoskeletal and connective tissue disorders TEAE, participants (MAD 200 mg BID, N = 8): 0 n (%)
Nasal dryness TEAE, events (MAD 200 mg BID, N = 8): 2
Nasal dryness TEAE, participants (MAD 200 mg BID, N = 8): 2 (25.0) n (%)
Neck pain TEAE, events (MAD 200 mg BID, N = 8): 0
Neck pain TEAE, participants (MAD 200 mg BID, N = 8): 0 n (%)
Nervous system disorders TEAE, events (MAD 200 mg BID, N = 8): 1
Nervous system disorders TEAE, participants (MAD 200 mg BID, N = 8): 1 (12.5) n (%)
Oropharyngeal pain TEAE, events (MAD 200 mg BID, N = 8): 0
Oropharyngeal pain TEAE, participants (MAD 200 mg BID, N = 8): 0 n (%)
Reproductive system and breast disorders TEAE, events (MAD 200 mg BID, N = 8): 0
Reproductive system and breast disorders TEAE, participants (MAD 200 mg BID, N = 8): 0 n (%)
Respiratory, thoracic, and mediastinal disorders TEAE, events (MAD 200 mg BID, N = 8): 2
Respiratory, thoracic, and mediastinal disorders TEAE, participants (MAD 200 mg BID, N = 8): 2 (25.0) n (%)
Skin and subcutaneous tissue disorders TEAE, events (MAD 200 mg BID, N = 8): 2
Skin and subcutaneous tissue disorders TEAE, participants (MAD 200 mg BID, N = 8): 2 (25.0) n (%)
Sneezing TEAE, events (MAD 200 mg BID, N = 8): 0
Sneezing TEAE, participants (MAD 200 mg BID, N = 8): 0 n (%)
Testicular mass TEAE, events (MAD 200 mg BID, N = 8): 0
Testicular mass TEAE, participants (MAD 200 mg BID, N = 8): 0 n (%)
Wound TEAE, events (MAD 200 mg BID, N = 8): 0
Wound TEAE, participants (MAD 200 mg BID, N = 8): 0 n (%)
PCSA QTcF increase from baseline ]30-60] msec, participants n/N1 (MAD 300 mg BID): four
ALT in the participant with ALT > 3 ULN (MAD 300 mg BID, Day 18, 4 days after the last dose): 181 IU/L
Abdominal pain TEAE, events (MAD 300 mg BID, N = 8): 1
Abdominal pain TEAE, participants (MAD 300 mg BID, N = 8): 1 (12.5) n (%)
Alanine aminotransferase increased TEAE, events (MAD 300 mg BID, N = 8): 1
Alanine aminotransferase increased TEAE, participants (MAD 300 mg BID, N = 8): 1 (12.5) n (%)
Any event TEAE, events (MAD 300 mg BID, N = 8): 3
Any event TEAE, participants (MAD 300 mg BID, N = 8): 2 (25.0) n (%)
Constipation TEAE, events (MAD 300 mg BID, N = 8): 1
Constipation TEAE, participants (MAD 300 mg BID, N = 8): 1 (12.5) n (%)
Diarrhea TEAE, events (MAD 300 mg BID, N = 8): 0
Diarrhea TEAE, participants (MAD 300 mg BID, N = 8): 0 n (%)
Dry skin TEAE, events (MAD 300 mg BID, N = 8): 0
Dry skin TEAE, participants (MAD 300 mg BID, N = 8): 0 n (%)
Dysgeusia TEAE, events (MAD 300 mg BID, N = 8): 0
Dysgeusia TEAE, participants (MAD 300 mg BID, N = 8): 0 n (%)
Gastrointestinal disorders TEAE, events (MAD 300 mg BID, N = 8): 2
Gastrointestinal disorders TEAE, participants (MAD 300 mg BID, N = 8): 1 (12.5) n (%)
General disorders and administration site conditions TEAE, events (MAD 300 mg BID, N = 8): 0
General disorders and administration site conditions TEAE, participants (MAD 300 mg BID, N = 8): 0 n (%)
Headache TEAE, events (MAD 300 mg BID, N = 8): 0
Headache TEAE, participants (MAD 300 mg BID, N = 8): 0 n (%)
Injury, poisoning, and procedural complications TEAE, events (MAD 300 mg BID, N = 8): 0
Injury, poisoning, and procedural complications TEAE, participants (MAD 300 mg BID, N = 8): 0 n (%)
Investigations TEAE, events (MAD 300 mg BID, N = 8): 1
Investigations TEAE, participants (MAD 300 mg BID, N = 8): 1 (12.5) n (%)
Medical device site reaction TEAE, events (MAD 300 mg BID, N = 8): 0
Medical device site reaction TEAE, participants (MAD 300 mg BID, N = 8): 0 n (%)
Musculoskeletal and connective tissue disorders TEAE, events (MAD 300 mg BID, N = 8): 0
Musculoskeletal and connective tissue disorders TEAE, participants (MAD 300 mg BID, N = 8): 0 n (%)
Nasal dryness TEAE, events (MAD 300 mg BID, N = 8): 0
Nasal dryness TEAE, participants (MAD 300 mg BID, N = 8): 0 n (%)
Neck pain TEAE, events (MAD 300 mg BID, N = 8): 0
Neck pain TEAE, participants (MAD 300 mg BID, N = 8): 0 n (%)
Nervous system disorders TEAE, events (MAD 300 mg BID, N = 8): 0
Nervous system disorders TEAE, participants (MAD 300 mg BID, N = 8): 0 n (%)
Oropharyngeal pain TEAE, events (MAD 300 mg BID, N = 8): 0
Oropharyngeal pain TEAE, participants (MAD 300 mg BID, N = 8): 0 n (%)
Reproductive system and breast disorders TEAE, events (MAD 300 mg BID, N = 8): 0
Reproductive system and breast disorders TEAE, participants (MAD 300 mg BID, N = 8): 0 n (%)
Respiratory, thoracic, and mediastinal disorders TEAE, events (MAD 300 mg BID, N = 8): 0
Respiratory, thoracic, and mediastinal disorders TEAE, participants (MAD 300 mg BID, N = 8): 0 n (%)
Skin and subcutaneous tissue disorders TEAE, events (MAD 300 mg BID, N = 8): 0
Skin and subcutaneous tissue disorders TEAE, participants (MAD 300 mg BID, N = 8): 0 n (%)
Sneezing TEAE, events (MAD 300 mg BID, N = 8): 0
Sneezing TEAE, participants (MAD 300 mg BID, N = 8): 0 n (%)
Testicular mass TEAE, events (MAD 300 mg BID, N = 8): 0
Testicular mass TEAE, participants (MAD 300 mg BID, N = 8): 0 n (%)
Wound TEAE, events (MAD 300 mg BID, N = 8): 0
Wound TEAE, participants (MAD 300 mg BID, N = 8): 0 n (%)
participants with AESIs (ALT increase) (MAD, all balinatunfib groups): four
participants with at least one TEAE (MAD, all balinatunfib groups (12/32)): 37.5%
tolerability (all repeated oral doses (100–600 mg total daily dose, 14 days)): well tolerated
